Laboratory results from ChEMBL document CHEMBL1128475, “Synthesis, pharmacologic activity, and structure-activity relationships of a series of propafenone-related modulators of multidrug resistance” (1995).

What was measured:
CCRF-CEM [1] = assay: The reversion potency of compound was measured against P-glycoprotein expressing CCRF-CEM cells and expressed as the ratio of ED50 in the absence and presence […]; format: functional, Homo sapiens
CCRF-CEM [2] = assay: The chemosensitizing effect was measured against P-glycoprotein expressing CCRF-CEM cells in the presence of […]; format: functional; settings: Homo sapiens, read-out: ED50 (the source's name)
Outline: (§1)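 CCRF-CEM vcr 100 cells (selected stepwise in vincristine; kept in 100 ng/mL vincristine until 1 week before use), RPMI 1640 with 10% FCS. Cytotoxicity of daunomycin or etoposide by MTT reduction, formazan dissolved in 2-propanol/0.04 N HCl, absorbance read. Modifier at 5 μM; six toxin concentrations, triplicate points, ED50 estimated. Reversion potency = toxin ED50 without/with modifier.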

CCRF-CEM [3] = assay: The percentage uptake of [3H]daunomycin in resistant CCRF-CEM vcr 100 cells to sensitive CCRF-CEM cells in presence of the compound.; format: functional, cell-based; settings: Homo sapiens
Outline: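 Rapid-centrifugation uptake. Resistant CCRF-CEM vcr 100 and sensitive CCRF-CEM cells at 5×10^6 cells/mL in RPMI 1640 with 2% FCS. Modifier (final 5 μM, from 100× DMSO stock) added 10 min before [3H]daunomycin (0.4 μCi/mL; total daunomycin final 1 μmol/L). Sampled at 0–60 min, spun through phthalate oil, pellets solubilized in NaOH/SDS, counted by LSC. Expressed as % of sensitive-cell uptake.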

CCRF-CEM [4] = assay: The effective dose was measured against P-glycoprotein expressing CCRF-CEM cells in the presence of 5 uM etoposide; format: functional; settings: Homo sapiens, read-out: ED50 (the source's name); outline: as §1
CCRF-CEM [5] = assay: The reversion potency of compound was measured against P-glycoprotein expressing CCRF-CEM cells and expressed as the ratio of ED50 in the absence and presence of etoposide; format: functional, Homo sapiens; outline: as §1
CCRF-CEM [6] = assay: The effective dose was measured against P-glycoprotein expressing CCRF-CEM cells in the presence of […]; format: functional; settings: Homo sapiens, read-out: ED50 (the source's name); outline: as §1

SMILES	RP (CCRF-CEM [1])	EC50 (CCRF-CEM [2]) [nM]	Uptake (CCRF-CEM [3]) [%]	EC50 (CCRF-CEM [4]) [nM]	RP (CCRF-CEM [5])	EC50 (CCRF-CEM [6]) [nM]
O=C(CCc1ccccc1)c1ccccc1OCC(O)CN1CCCC1 (stereo not given)	20	70	–	–	–	–
CC(C)N(CC(O)COc1ccccc1C(=O)CCc1ccccc1)C(C)C (stereo not given)	22	65	82	–	–	–
CCCN(C)CC(O)COc1ccccc1C(=O)CCc1ccccc1 (stereo not given)	26	55	–	–	–	–
O=C(CCc1ccccc1)c1ccccc1OCC(O)CN1CCN(c2ccc(F)cc2)CC1 (stereo not given)	34	41	92	1020	3.4	–
CC(=O)c1ccccc1OCC(O)CN1CCCCC1 (stereo not given)	2	770	–	–	–	–
COc1ccc(CCN(C)CCCC(C#N)(c2ccc(OC)c(OC)c2)C(C)C)cc1OC (stereo not given)	–	–	79	3400	–	45
CCN(CC)CC(O)COc1ccccc1C(=O)c1ccccc1 (stereo not given)	9	150	–	–	–	–
CCCNCC(O)c1oc2ccccc2c1CCc1ccccc1 (stereo not given)	7	198	–	–	–	–
O=C(CCc1ccccc1)c1ccccc1OCC(O)CN1CCCCC1 (stereo not given)	30	46	83	3300	1.1	–
Cc1ccccc1N1CCN(CC(O)COc2ccccc2C(=O)CCc2ccccc2)CC1 (stereo not given)	33	43	96	648	5.4	–
CCN(CC)CC(O)COc1ccccc1C(=O)CCc1ccccc1 (stereo not given)	12	115	68	3400	–	–
O=C(CCc1ccccc1)c1ccccc1OCC(O)CN1CCOCC1 (stereo not given)	4	359	–	–	–	–
CCCNCC(O)COc1ccccc1C(=O)CCc1ccccc1 (stereo not given) [PROPAFENONE]	16	88	65	–	–	–
COc1ccc(N2CCN(CC(O)COc3ccccc3C(=O)CCc3ccccc3)CC2)cc1 (stereo not given)	42	33	96	948	3.7	–
